# Experimental data reported in article PMC5028098 (International Journal of Nanomedicine, 2016).
# Experiments:
# Assay type in all cases: cell-based, human
# HUVECs = assay: Transwell migration; details: HUVECs in TCM from treated MDA-MB231 cells, dose-dependent for HBP
# MMP2 = assay: Western blot of MMP2 in HUVECs incubated with TCM; details: TCM 24 hours, dose-dependent for HBP
# In short: (§1)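 HUVECs (2×10^5) were grown to 90% confluence, starved 12 h in 2% serum, then incubated 24 h with conditioned medium from MDA-MB231 cells treated with graded test-peptide concentrations. Cells were lysed on ice. Equal protein (40 μg, Bradford) was run on 10% SDS-PAGE and blotted to nitrocellulose. Primary antibody incubation was 4 h at 4°C, followed by HRP anti-rabbit IgG (1:2,000). Bands were quantified by densitometry relative to untreated-medium control; three experiments, mean ± SD.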
# MMP9 = assay: Western blot of MMP9 in HUVECs incubated with TCM; details: TCM 24 hours, decreased to a greater extent than MMP2 for HBP
# In short: as §1
substance,measurement,setting,value
VEGF,effect on migration / number of invasive ECs,HUVECs,no inhibitory effect
same,expression of MMP2 in HUVECs,MMP2,not affected
same,expression of MMP9 in HUVECs,MMP9,not affected
